Screening data deposited in PubChem BioAssay by several laboratories.
Phagocyt inh: macrophage phagocytosis inhibition; AID 1029; 110,000 compounds, 0.07% hits; J774A.1 macrophage IgG-bead phagocytosis, imaging; inhibition, % at 5 µM;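 active means inhibition above the mean of the plate negative controls plus 5 SD, cut at about 13% in these data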;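 further: phagocytic index as fraction of beads internalized from green versus red external bead signal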
Measles CPE: protection of cells from measles virus; Measles virus-infected cells, CPE protection, absorbance; protection (pct of control), % at 4 µM; 140,000 compounds, 1.5% hits; in the data active means protection mostly above about 24%, no sharp cut-off; inactive means mostly below about 26%
Yeast lifespan up: yeast lifespan extension; 130,000 compounds, 0.68% hits; AID 775; S. cerevisiae growth with nicotinamide, OD615; deaD strain in restrictive glucose medium; inhibition of the nicotinamide effect, % at 10 µM;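 active means inhibition above a set limit, placed 3 SD over the median of all compounds, cut at about 26% in these data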
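System: DeaD-strain S. cerevisiae / Buffer or medium: CSMM-D, restrictive glucose (dextrose) synthetic minimal medium / Probe or stimulus: nicotinamide, 1.5 mM, co-present with compound / Compound: one concentration, 10 µM, DMSO 0.25% / Incubation: 48 h compound exposure at 30 °C, humidified / Technique: optical density (absorbance) at 615 nm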
Yeast growth inh: chemicals that inhibit yeast BB579 growth in restrictive medium (lifespan-shortening candidates). S. cerevisiae BB579 growth, OD615, 48 h. 140,000 compounds, 0.51% hits. inhibition, % at 10 µM;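 active means inhibition above a set limit, 3 SD over the mean compound inhibition, cut at about 44% in these data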
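Assay system: S. cerevisiae DeaD strain BB579 yeast. Medium: CSMM-D restrictive synthetic medium containing dextrose (glucose). Times: 4 h cell preincubation, 48 h compound exposure, 30 °C humidified. Signal: OD615 turbidity measurement. Benchmarks: positive control amphotericin B 10 µg/mL.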
RAM inhibit: yeast RAM network inhibition; S. cerevisiae dse1pr::URA3 reporter, 5-FOA growth OD615, 2 d; analog-sensitive cbk1-as2 kinase mutant strain; 190,000 compounds, 1.8% hits; inhibition, % at 50 µM;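 active means inhibition above a set limit, 3 SD over mean compound inhibition, cut at about 8.4% in these data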;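 further: inhibition rescues growth on 5-FOA so higher OD means more RAM inhibition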
A number is an active result; i = inactive; nt = no result given; ! = repeats disagree. Most compounds without a hit are left out; they make up all but 3.6% or so of the library.

SMILES | Phagocyt inh | Measles CPE | Yeast lifespan up | Yeast growth inh | RAM inhibit
CC1CCCCC1NS(=O)(=O)c1ccc(-n2cnnn2)cc1 (stereo not given) | i | i | 46.3 | i | i
Cc1ccc(-c2cc(C#N)c(=O)n(Cc3c(Cl)cccc3Cl)c2)cc1 | i | i | i | i | i
Cc1cccc(OCc2nc(C#N)c(NCc3ccc4c(c3)OCO4)o2)c1 | i | i | i | i | 11
CC1CCN(c2nc(-c3ccccc3O)nc3ccccc23)CC1 | nt | 38 | i | i | i
O=S(=O)(CCSc1nc2ccccc2o1)c1nc2ccccc2s1 | i | i | i | i | i
COC(=O)C1=NN(c2cccc(C)c2)C2C(=O)N(c3ccccc3OC)C(=O)C12 (stereo not given) | i | i | i | i | i
CCc1cc(OCCOCCN(C)C)ccc1Cl | i | i | i | i | i
COc1cc2nc(C3CCC3)n(NC(=O)COc3ccccc3)c(=O)c2cc1OC | i | i | 53 | i | i
Cc1nn(-c2ccccc2)c(N)c1C(O)(CC(=O)C(F)(F)F)C(F)(F)F (stereo not given) | i | i | i | i | 9.0
Cc1onc(-c2ccccc2)c1C(=O)OCC(=O)NCc1ccc(F)cc1 | nt | nt | nt | nt | 8.5
O=C(O)c1ccc(N2C(=O)/C(=C/C=C/c3ccccc3)SC2=S)cc1 | nt | nt | nt | nt | i
O=C(COc1ccccc1)Nc1ccc(Cl)cc1Cl | nt | nt | nt | nt | i
Cc1c(NC(=S)Nc2ccccc2C(F)(F)F)cccc1[N+](=O)[O-] | i | 41.4 | i | i | i
CCCCC(=O)NC(NC(=S)N1CCCCCC1)C(Cl)(Cl)Cl (stereo not given) | i | i | i | i | i
Cc1ccc(Nc2cc(C)nn2-c2nc(C)cc(=O)[nH]2)cc1 | nt | i | i | 99.7 | i
N/C(=N\OC(=O)Nc1ccc(Cl)cc1)c1ncc(C(F)(F)F)cc1Cl | i | i | i | i | i
CCC(=O)NC(c1ccc(C)cc1)c1cc([N+](=O)[O-])c2cccnc2c1O (stereo not given) | i | i | i | 85 | i
CCOC(=O)CSCC(=O)Nc1ccc(S(=O)(=O)N2CCCCC2)cc1 | i | i | i | i | i
CNC(=S)NNC(=O)c1sccc1OCc1ccc(Cl)cc1Cl | i | i | i | i | i
CN(C)N1C(N)=C(C#N)C(c2cccnc2)C2=C1CCCC2=O (stereo not given) | i | i | i | i | i
CC(C)OC(=O)c1c(NC(=O)CCn2nnc3ccccc32)sc2c1CCCC2 | i | i | i | i | 9.5
c1ccc(Cc2ccc(OCCn3cncn3)cc2)cc1 | i | i | i | i | i
CCOC(=O)c1c(NC(=O)C2COc3ccccc3O2)sc2c1CC(C)(C)NC2(C)C (stereo not given) | i | 47 | i | i | i
O=C1OC(c2ccccc2)=NC12CC2c1ccc(Cl)cc1 (stereo not given) | i | i | 30 | i | i
CC(=O)Nc1ccc(NC(=O)c2cc(C)nn2-c2ccccc2)cc1 | i | 53 | i | i | i
SMILES | Phagocyt inh | Measles CPE | Yeast lifespan up | Yeast growth inh | RAM inhibit
O=C1NCCN1Cc1ccccc1 | i | i | i | i | i
CC(C)OC(=O)n1c(=S)oc2ccccc21 | i | i | i | i | i
Cc1nn(-c2ccccc2)c(N)c1C(O)(C(F)(F)F)C(F)(F)F | i | i | i | i | i
O=C(NCc1ccccc1Cl)C1CCCN(S(=O)(=O)c2cccc3nsnc23)C1 (stereo not given) | i | i | i | i | i
CCC1=NN2C(=N)/C(=C\c3cccn3-c3ccc(OC)cc3)C(=O)N=C2S1 | nt | nt | nt | nt | i
Cc1ccc(/C=C2\SC(N3CCCC3)=NC2=O)cc1 | nt | nt | nt | nt | i
COC1=C(N)C(=O)c2nc(-c3nc(C(=O)O)c(C)c(-c4ccc(OC)c(OC)c4O)c3N)ccc2C1=O | nt | i | i | 97 | i
O=C1c2ccccc2C(=O)C1c1ccc2ccccc2n1 | i | i | i | 54 | i
c1ccc(-n2nnnc2SCc2cccc(CSc3nnnn3-c3ccccc3)n2)cc1 | nt | i | nt | i | 8.9
Cc1ccc(NC(=S)NCCN2CCOCC2)cc1C | nt | i | i | i | i
O=[N+]([O-])c1cccc(-n2nnnc2CN2CCCCCC2)c1 | i | 33.2 | i | i | i
Cc1ccc(S(=O)(=O)NC(C(=O)O)c2ccccc2)cc1 (stereo not given) | nt | nt | nt | nt | i
C=CCc1cc(OC)ccc1OCCOCCN1CCc2ccccc2C1 | nt | nt | nt | nt | i
NS(=O)(=O)c1ccc(NC(=O)N2c3ccccc3Sc3ccccc32)cc1 | i | i | i | i | 9.4
O=C(CSCC(=O)OCC(=O)c1ccc(Br)cc1)Nc1cccc2ccccc12 | i | i | i | i | 10
CC1CC(=O)c2c(cc3c(-c4c(O)cc(O)c5c(O)c6c(cc45)OC(C)CC6=O)c(O)cc(O)c3c2O)O1 (stereo not given) | nt | nt | nt | nt | 9.4
CSc1ccc(Cl)c(C(=O)NCCOc2ccccc2)c1 | i | i | i | i | i
COc1ccccc1Oc1c(C)oc2c(CN3CCN(CCO)CC3)c(O)ccc2c1=O | i | i | i | i | i
N#Cc1nc(COc2ccc(Cl)cc2)oc1NCc1ccc2c(c1)OCO2 | i | i | i | i | i
Oc1ccc(Cl)cc1Cc1cc(Cl)ccc1O | nt | i | i | 84 | i
COC(=O)C1=C(C(=O)OC)C(c2ccccc2O)c2sc(=O)[nH]c2S1 (stereo not given) | i | i | 45 | i | i
CC(=O)OCCNc1cc(SCc2ccco2)c2nonc2c1[N+](=O)[O-] | i | i | i | i | 9.5
O=C(CCC(=O)OCC(=O)c1ccc(Br)cc1)Nc1cccc2cccnc12 | i | i | i | i | i
COc1ccc(Nc2ccc3c(c2)=NC2(CCCCC2)[N+]=3[O-])cc1 | nt | i | i | i | 8.9
C=CCc1cc(OC)ccc1OCCOCCC(C(=O)OCC)C(=O)OCC | nt | 21 | i | i | i
SMILES | Phagocyt inh | Measles CPE | Yeast lifespan up | Yeast growth inh | RAM inhibit
N=C(N=C(N)N)N1CCc2ccccc21 | nt | nt | nt | nt | i
CCOC(=O)c1nn(-c2ccc(F)cc2)c(C)c1C(C)=O | i | 46 | i | i | i
CN(CCC#N)C(=O)COC(=O)c1c2c(nc3ccccc13)/C(=C/c1ccco1)CC2 | i | nt | i | i | i
CCC(=O)Nc1cc(ON=C(C)C)cc([N+](=O)[O-])c1 | i | 96 | i | i | i
COc1ccc(-c2cc(=O)oc3cc(OC(=O)C4CCCCC4)ccc23)cc1 | i | i | i | i | 11
Cc1ccc(S(=O)(=O)CC(=O)c2ccccc2)cc1 | i | i | i | i | i
COc1cc2cc(CN(Cc3cccnc3)C(=O)NCc3ccccc3)c(=O)[nH]c2cc1OC | i | 48 | i | i | i
COc1ccccc1C(=O)/C=C/c1ccc(N2CCCCC2)c([N+](=O)[O-])c1 | nt | i | i | i | 9.7
CCOC(=O)c1cccc(NC(=O)C(C)N2C(=O)c3ccccc3C2=O)c1 (stereo not given) | i | i | i | i | i
O=C(NCCC1=CCCCC1)C(c1ccccc1)c1ccccc1 | i | i | i | i | i
